Reference: ChEMBL document CHEMBL1795304, “Synthesis, antitumor and antimicrobial activities of 4-(4-chlorophenyl)-3-cyano-2-(β-O-glycosyloxy)-6-(thien-2-yl)-nicotinonitrile” (2011)

Legend:
Format in all cases: functional
MCF7 [1] = assay: Cytotoxicity against human MCF7 cells assessed as inhibition of cell viability at 100 ug/mL after 48 hrs by MTT assay; conditions: MCF7, 48 h
Outline: (§1)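 MCF7 cells kept in DMEM with 10% FBS, 2 mM L-glutamine and antibiotics at 37 °C, 5% CO2. Cells plated at 0.5 × 10⁵ per well in serum-free medium and exposed for 48 h to DMSO-dissolved compound (25, 50, 100 µg/mL). MTT then added for 4 h and formazan dissolved in acidified isopropanol. Absorbance read at 570 nm in triplicate, expressed as % viability versus untreated cells.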

Bacillus subtilis = assay: Antimicrobial activity against Bacillus subtilis at 1 ug/mL after 48 hrs by cup plate agar diffusion method; conditions: read-out: IZ
Outline: (§2)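 Cup plate agar diffusion. Compounds dissolved in DMSO at 1 µg/mL. Plates incubated 48 h at 37 °C, then inhibition zone diameter measured in mm. DMSO served as solvent control and ampicillin as reference.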

MCF7 [2] = assay: Cytotoxicity against human MCF7 cells assessed as inhibition of cell viability at 25 ug/mL after 48 hrs by MTT assay; conditions: MCF7, 48 h; outline: as §1
Escherichia coli = assay: Antimicrobial activity against Escherichia coli at 1 ug/mL after 48 hrs by cup plate agar diffusion method; conditions: read-out: IZ; outline: as §2
Staphylococcus aureus = assay: Antimicrobial activity against Staphylococcus aureus at 1 ug/mL after 48 hrs by cup plate agar diffusion method; conditions: read-out: IZ; outline: as §2
MCF7 [3] = assay: Cytotoxicity against human MCF7 cells assessed as inhibition of cell viability at 50 ug/mL after 48 hrs by MTT assay; conditions: MCF7, 48 h; outline: as §1
Pseudomonas aeruginosa = assay: Antimicrobial activity against Pseudomonas aeruginosa at 1 ug/mL after 48 hrs by cup plate agar diffusion method; conditions: read-out: IZ; outline: as §2

Row | SMILES | inhibition at 100 µg/mL (MCF7 [1]) [%] | zone of inhibition at 1 µg/mL (Bacillus subtilis) [mm] | inhibition at 25 µg/mL (MCF7 [2]) [%] | zone of inhibition at 1 µg/mL (Escherichia coli) [mm] | zone of inhibition at 1 µg/mL (Staphylococcus aureus) [mm] | inhibition at 50 µg/mL (MCF7 [3]) [%] | zone of inhibition at 1 µg/mL (Pseudomonas aeruginosa) [mm]
1 | CC(=O)OC[C@H]1O[C@@H](Oc2nc(-c3cccs3)cc(-c3ccc(Cl)cc3)c2C#N)[C@H](OC(C)=O)[C@@H](OC(C)=O)[C@@H]1OC(C)=O | 10 | 11 | 0 | 3 | 8 | 5 | 13
2 | CC(=O)OC[C@H]1O[C@@H](Oc2nc(-c3cccs3)cc(-c3ccc(Cl)cc3)c2C#N)[C@H](OC(C)=O)[C@@H](OC(C)=O)[C@H]1OC(C)=O | 20 | 10 | 0 | 5 | 12 | 5 | 26
3 | N#Cc1c(-c2ccc(Cl)cc2)cc(-c2cccs2)nc1O[C@@H]1O[C@H](CO)[C@@H](O)[C@H](O)[C@H]1O | 0 | 1 | 0 | 0 | 3 | 0 | 0
4 | N#Cc1c(-c2ccc(Cl)cc2)cc(-c2cccs2)nc1O[C@@H]1O[C@H](CO)[C@H](O)[C@H](O)[C@H]1O | – | 0 | – | 0 | 0 | – | 0
5 | CC(=O)OC[C@H]1O[C@@H](Oc2nc(-c3cccs3)cc(-c3ccc(Cl)cc3)c2C#N)[C@H](OC(C)=O)[C@H]1OC(C)=O | 8 | – | 0 | – | – | 0 | –
6 | CC(=O)OC[C@H]1O[C@@H](Oc2nc(-c3cccs3)cc(-c3ccc(Cl)cc3)c2C#N)[C@H](OC(C)=O)[C@@H]1OC(C)=O | 12 | 8 | 2 | 3 | 9 | 7 | 25
7 | N#Cc1c(-c2ccc(Cl)cc2)cc(-c2cccs2)nc1O[C@@H]1O[C@H](CO)[C@H](O)[C@H]1O | – | 3.5 | – | 2 | 3 | – | 9
8 | N#Cc1c(-c2ccc(Cl)cc2)cc(-c2cccs2)nc1O[C@@H]1O[C@H](CO)[C@@H](O)[C@H]1O | 0 | 7 | 0 | 6 | 10 | 0 | 28
9 | CC(=O)OC[C@H]1O[C@@H](O[C@H]2[C@H](OC(C)=O)[C@@H](OC(C)=O)[C@H](Oc3nc(-c4cccs4)cc(-c4ccc(Cl)cc4)c3C#N)O[C@@H]2COC(C)=O)[C@H](OC(C)=O)[C@@H](OC(C)=O)[C@H]1OC(C)=O | 10 | – | 0 | – | – | 5 | –
10 | N#Cc1c(-c2ccc(Cl)cc2)cc(-c2cccs2)nc1O[C@@H]1O[C@H](CO)[C@@H](O[C@@H]2O[C@H](CO)[C@H](O)[C@H](O)[C@H]2O)[C@H](O)[C@H]1O | – | 3 | – | 0 | 5 | – | 10
11 | CC1(C)S[C@@H]2[C@H](NC(=O)[C@H](N)c3ccccc3)C(=O)N2[C@H]1C(=O)O [AMPICILLIN] | – | 6 | – | 2 | 7 | – | 23
12 | COc1cccc2c1C(=O)c1c(O)c3c(c(O)c1C2=O)C[C@@](O)(C(=O)CO)C[C@@H]3O[C@H]1C[C@H](N)[C@H](O)[C@H](C)O1 [DOXORUBICIN] | 50 | – | 6 | – | – | 15 | –
13 | O=c1[nH]cc(F)c(=O)[nH]1 [FLUOROURACIL] | 7 | – | 0 | – | – | 0 | –
